Source: PubChem BioAssay AID2052 (NMMLSC, 2009)
Screen size: about 330,000 compounds; about 220 (0.067%) were called active.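 The calls were made as follows: active = response, share of CD8 T cells binding vesicles, and their 90th percentile fluorescence all below set limits (cut at about 80% in these data, passing the limit was not always enough); inactive = the rest, inconclusive results apart.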 This excerpt belongs to a sample that is enriched for actives. Non-standard residues stand in square brackets, D forms with d. Residues, ends and D or L forms follow the SMILES beside them. ξ: configuration not given here. ξV = CC(C)C(N)C(=O)O

Assay: modulators of CD8 T cell-vesicle binding, primary screen, mouse 2C CD8+ T cells, flow cytometry (AID 2052);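 as to double positive events: binding gate set so that unloaded-vesicle control wells show 10% double positive cells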;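 as to response (vesicle binding): values below 100% mean blocked vesicle binding to the CD8+ T cells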
Conditions: 2C CD8+ T cell-vesicle binding, at 7 µM, stronger effect = lower value; double positive events: measured here: CD8+ vesicle-bound cell fraction
Method in brief: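 Benchmarks: naked versus QL9-loaded vesicles / Assay system: purified 2C TCR transgenic mouse naive CD8+ T cells / Technique: high-throughput flow cytometry with anti-B7-1 and anti-CD8 staining / Timing: Cell–vesicle co-incubation 1.5 h at 37 °C, staining 20 min on ice / Read-out: percent CD8+ FL2 mean versus row control / Probe or stimulus: QL9-loaded Drosophila micro-vesicles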

SMILES	double positive events	response (vesicle binding)
CC(C)N1CCC(NC(=O)Nc2ccccc2)CC1	60.7%	257% (inactive)
O=C(COC(=O)CC1CC2CCC1C2)NC(=O)NC1CCCC1 (stereo unspecified)	20.7%	248% (inactive)
COC(=O)[C@@H]1CC(O)CN1C(=O)C12CC3CC(CC(C3)C1)C2 (stereo partly specified)	52.2%	228% (inactive)
CC(=O)Nc1ccc(S(=O)(=O)Oc2ccc(Br)cc2C(=S)N2CCOCC2)cc1	35.8%	429% (inactive)
Cc1nc([N+](=O)[O-])c(NCCCO)n1Cc1ccccc1	19.6%	72.9% (inactive)
Cc1c(NC(=O)CN2C(=O)C(=O)N(Cc3ccccc3)C2=O)c(=O)n(-c2ccccc2)n1C	54.7%	606% (inactive)
CN(C)/C=C(/C(=O)c1ccc(Cl)cc1)S(=O)(=O)c1ccccc1	37.1%	209% (inactive)
COc1ccc(C(=O)CC(=O)C(=O)Nc2cc([N+](=O)[O-])ccc2OC)cc1	13.4%	256% (inactive)
CC1=C(C(=O)OC2CCCCC2)C(c2ccccc2F)NC(=O)N1 (stereo unspecified)	33.6%	167% (inactive)
COc1cccc(C(=O)NNC(=O)/C=C/c2ccccc2)c1	61.7%	433% (inactive)
CC(=O)NC(C(=O)NCC(N)=O)C(C)C (stereo unspecified) (Ac-[ξV]-Gly-NH2)	32.4%	396% (inactive)
Brc1c(CSc2nncc3ccccc23)nc2ccccn12	26.2%	103% (inactive)
CC1=C(C(N)=O)C(c2sccc2C)n2nnnc2N1 (stereo unspecified)	23.4%	292% (inactive)
COc1ccccc1CNC(=O)c1ccc(N(C)S(=O)(=O)c2ccc(C)cc2)cc1	2%	94% (inactive)
COc1ccc(C2=Nn3c(nnc3-c3ccccc3OC)SC2)cc1OC1CCCC1	2.5%	196% (inactive)
Cc1c(OC(C)C(=O)NCC2CCC(C(=O)O)CC2)ccc2c1oc(=O)c1ccccc12 (stereo unspecified)	55.9%	184% (inactive)
Cc1sc2ncnc(N3CCC(C(=O)NNC(=O)c4ccc(F)cc4)CC3)c2c1C	64.9%	227% (inactive)
CCc1cccc2c3c([nH]c12)C(CC)(CC(=O)O)OCC3 (stereo unspecified)	14.8%	487% (inactive)
Cc1ccc(-n2nc3c(c2NC(=O)CCC2CCCCC2)CS(=O)C3)cc1 (stereo unspecified)	41.6%	834% (inactive)

SMILES	double positive events	response (vesicle binding)
O=C(c1ccco1)N1CCN(C(=O)C2c3ccccc3Oc3ccccc32)CC1	0%	0% (active)
CCOc1ccc(NC(=O)CC2C(=O)N(c3ccccc3)C(=O)N2CCOC)cc1 (stereo unspecified)	22.1%	526% (inactive)
COP1(=O)C[C@@H](O)[C@@H](O)[C@@H](COCc2ccccc2)O1 (stereo partly specified)	21.9%	504% (inactive)
Nc1ccc(OCC(O)C[n+]2ccc(CCS(=O)(=O)[O-])cc2)cc1 (stereo unspecified)	20.9%	319% (inactive)
COc1cc(NC(=S)NNC(=O)CC(C)C)c(OC)cc1Cl	66.1%	458% (inactive)
CSc1sc(C(=O)NNC(=O)c2ccc(Cl)cc2)c2c1C=CCC2	57.7%	168% (inactive)
CO/N=C/c1ccc(N2CCN(C(=O)c3cccc(Cl)c3)CC2)c([N+](=O)[O-])c1	24.8%	143% (inactive)
CCCC(CCC(=O)OC)(C(=O)OCC)c1csc(N)n1 (stereo unspecified)	19.7%	485% (inactive)
CNC(=O)c1nnn(-c2ccccc2)c1C(=O)NC	57.6%	329% (inactive)
COc1ccccc1C(=O)NC(CCSC)C(=O)NNC(=O)c1csc(N2CCOCC2)n1 (stereo unspecified)	27.1%	242% (inactive)
CC(=O)c1cccc(NC(=O)CN2C(=O)c3cccnc3Oc3ccc(Cl)cc32)c1	54.8%	668% (inactive)
COC(=O)NNC(=O)C1CCC(C)CC1 (stereo unspecified)	13.1%	199% (inactive)
NC(=O)COc1ccc(C23CC4CC(CC(C4)C2)C3)cc1	52.9%	159% (inactive)
O=C(COC(=O)c1ccc(NS(=O)(=O)c2cccs2)cc1O)Nc1ccc(F)cc1	18.7%	74.7% (inactive)
CCOc1ccc2[nH]c(=O)c(CN(Cc3nnnn3CCc3ccccc3)CC3CCCO3)cc2c1 (stereo unspecified)	50.9%	238% (inactive)
Cc1ccc(-c2nnc(C)c(N3CC(C)OC(C)C3)n2)cc1 (stereo unspecified)	50.8%	123% (inactive)
CCCCCC1CCC(c2nnc(SCC(C)=O)o2)CC1 (stereo unspecified)	19.4%	214% (inactive)
CCCCn1c(N)c(N2CCOCC2)c(=O)n(CC(=O)NCCc2ccccc2)c1=O	52.1%	370% (inactive)
O=C(NCc1ccc2c(c1)OCO2)c1cc2c(s1)CS(=O)(=O)C2	37.5%	576% (inactive)
